High-throughput results deposited in PubChem by several laboratories.
Compounds with a hit are over-represented: about 2.7% of the library has one in this group of screens.
FLuc act counter: FLuc activators, initial screening, artefact control for FLuc-dependent activation tests, biochemical, ATPlite luminescence; activation factor at 10 µM; AID 1027, 2008; ATPlite luciferase biochemical, 10 min; 0 = ATP-free wells, 1 = DMSO control; Luciferin 4-monooxygenase (Photinus pyralis), P08659; 200,000 tested, under 10 active;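 active means luciferase activation factor, scaled between plate controls, of at least 2 with compound at 10 µM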
Target sequence (P08659 whole entry, looked up): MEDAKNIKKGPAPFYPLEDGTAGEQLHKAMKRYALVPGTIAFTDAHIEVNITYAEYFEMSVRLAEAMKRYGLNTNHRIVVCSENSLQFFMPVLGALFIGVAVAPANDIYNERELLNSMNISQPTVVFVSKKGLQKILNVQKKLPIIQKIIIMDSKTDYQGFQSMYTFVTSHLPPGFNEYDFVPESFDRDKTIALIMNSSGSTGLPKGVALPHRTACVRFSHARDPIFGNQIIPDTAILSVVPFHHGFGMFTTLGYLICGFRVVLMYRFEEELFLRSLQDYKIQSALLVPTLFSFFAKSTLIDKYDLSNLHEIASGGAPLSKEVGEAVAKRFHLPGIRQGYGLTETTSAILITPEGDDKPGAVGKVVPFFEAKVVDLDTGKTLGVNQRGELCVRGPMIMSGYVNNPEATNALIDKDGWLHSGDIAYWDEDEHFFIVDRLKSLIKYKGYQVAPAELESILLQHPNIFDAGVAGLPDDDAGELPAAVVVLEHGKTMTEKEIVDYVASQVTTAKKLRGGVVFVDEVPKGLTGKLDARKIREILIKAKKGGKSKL
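test system = cell-free luciferase reagent | medium = PBS as buffer for the ATP substrate | dosing = test compounds dosed from 2 mM stocks in 100% DMSO | incubation = 10 min at ambient temperature | detection = luminescence measurement of luciferase light output | benchmarks = low control with PBS replacing ATP, high control enzyme plus ATP without compound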
ABCB1 block: ABCB1 efflux pump inhibitors, primary screen, cell-based, multiplex, flow cytometry, ABCG2 counter-screen | 190,000 tested, 0.067% active | CCRF-Adr cells, JC-1 efflux | inhibition, % at 6.6 µM | ATP-dependent translocase ABCB1 (Homo sapiens), P08183; in the data active means inhibition above about 40%;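 further: 0% = vehicle and 100% = reference inhibitor; higher value means more JC-1 retained so stronger ABCB1 efflux block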
DTT redox prof: compounds producing H2O2 with reducing agent – biochemical, NIH compound library profiling, artefact control for MLSCN library redox annotation, primary screen. 200,000 tested, 0.03% active. activation, % at 10 µM. DTT-dependent redox cycling H2O2, phenol red/HRP absorbance; 100% = 100 µM peroxide control, 0% = buffer;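 active means activation of at least 50% relative to the plate's high and low controls in the primary single-dose screen; inactive means activation below 50%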;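 further: compound incubated with DTT at 0.8 mM final as the reducing agent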
Measles CPE: compounds protecting cells from measles virus cytopathic effect, primary screen, measles RdRp inhibitor project, single point, MLSMR library, absorbance; AID 841, 2007; 140,000 tested, 1.5% active; protection (pct of control), % at 4 µM; Measles virus-infected cells, CPE protection; in the data active means protection mostly above about 24%, no sharp cut-off; inactive means mostly below about 26%
ABCG2 block: ABCG2 efflux pump inhibitors, primary screen, multiplex with ABCB1, IgMXP3 cells, flow cytometry; Broad substrate specificity ATP-binding cassette transporter ABCG2 (Homo sapiens), Q9UNQ0; JC-1 efflux; inhibition, % at 6.6 µM; 190,000 tested, 0.1% active; AID 1325, 2008;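 active means inhibition above 80%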;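 further: 0% = DMSO and 100% = nicardipine control wells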
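Measure – % inhibition of efflux relative to nicardipine and DMSO · Test system – ABCG2 IgMXP3 and barcoded ABCB1 CCRF-Adr cell mix · Control set – nicardipine as high control, DMSO as low control · Compound – one concentration, 6.6 µM final · Signal – flow cytometry of retained JC-1 fluorescence · Timing – 10 min exposure at 25 °C with rotation, no wash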
FLuc inhib CS: firefly luciferase enzyme inhibitors, primary screen, artefact control for luciferase-based inhibitor screens, biochemical, luminescence, ATPLite. 10 min. inhibition, % at 10 µM. 200,000 tested, 1.5% active;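 active means inhibition above about 50% when tested at 10 µM, limit read from the data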
An asterisk follows results filed as active; · = no result given.

SMILES	FLuc act counter	ABCB1 block	DTT redox prof	Measles CPE	ABCG2 block	FLuc inhib CS
N/C(=N\OC(=O)Cc1ccccc1)c1cccc(Br)c1	0.9	0	-1	·	9	10
Cc1c(NC(=O)COC(=O)C2(c3ccc(F)cc3)CCCC2)c(=O)n(-c2ccccc2)n1C	1.1	1	1	·	-1	-6
COc1cc(/C=C/C(=O)NNc2c(F)c(F)cc(F)c2F)ccc1OC(F)F	1.1	0	0	19	0	-7
CCCN1C/C(=C/c2ccc3c(c2)OCO3)C(=O)/C(=C/c2ccc3c(c2)OCO3)C1	1	1	2	0	3	0
O=C(N/N=C/c1ccc2c(c1)OCO2)c1cccs1	0.2	0	0	17	7	75*
CCCCCC(=O)N/N=C/c1cccs1	0.9	0	1	7	0	5
O=C(COc1ccccc1[N+](=O)[O-])Nc1ccc2c(c1)OCO2	0.4	0	0	·	8	58*
Cc1ccc(OCCOC(=O)CCc2nc3ccccc3c(=O)[nH]2)cc1	1	1	0	·	10	-4
Cc1cc(C)nc(SCc2ccc(C(=O)N/N=C/c3ccco3)cc2)n1	1	0	-2	·	0	-3
COc1cc(/C=C2/C(=O)c3cccc([N+](=O)[O-])c3C2=O)c(Br)cc1O	0.4	-1	1	5	-12	64*
O=C1/C(=C\c2ccc([N+](=O)[O-])cc2)CCc2ccccc21	0.2	2	1	5	0	81*
COC(=O)C(NC(C)=O)(Nc1ccccc1)C(=O)OC	1.1	0	-1	14	1	-6
Cc1ccc2nc(-c3ccccn3)oc2c1	0.2	0	3	22	3	84*
COc1cccc(/C=C/C(=O)Nc2ccccc2N2CCOCC2)c1	0.6	2	0	·	1	44
O=C(N/N=C/c1ccccc1Cl)c1ccc(F)cc1	0.2	0	-4	7	27	78*
O=C(COc1ccc2ccccc2c1)NCCNC(=O)COc1ccc2ccccc2c1	1	0	1	85*	6	-1
Cc1ccccc1OCc1nc2ccccc2[nH]1	0.5	0	0	·	0	53*
CC(C)c1ccc(-c2cc(C(=O)NN3CCN(C)CC3)c3ccccc3n2)cc1	0.1	1	0	2	-2	88*
CCCCOCC1CN(c2ccccc2)C(=O)CS1 (configuration not stated)	1	1	2	12	7	-5
CN=c1scc(-c2ccccc2F)n1/N=C/c1ccc(O)c(O)c1O	0	-1	0	·	-10	98*
O=C(CSc1ccccn1)Nc1nc2ccc(Br)cc2s1	1	0	-4	21	4	-4
N#CCC(=O)c1sccc1-n1cccc1	1	1	1	·	3	0
CCOc1cccc2cc(-c3cn4cc(C)ccc4n3)c(=O)oc12	0.3	0	0	2	2	68*
Cc1ccccc1Sc1c(C#N)c(-c2ccccc2)nn1C	1	0	3	1	6	-2
CCn1nnc(NC(=O)c2ccc(C(C)(C)C)cc2)n1	0.2	0	-3	16	1	82*
SMILES	FLuc act counter	ABCB1 block	DTT redox prof	Measles CPE	ABCG2 block	FLuc inhib CS
CCOC(=O)/C(=N\Nc1cc(Cl)ccc1Cl)N1CCOCC1	1	0	-1	·	1	-1
CN1CCN(c2ccc(-c3ccc4ccccc4n3)cc2)CC1	0.1	1	-1	·	10	94*
Cc1ccc(Oc2cc(C)nc(-c3ccccc3O)n2)cc1	1	0	0	12	2	-3
CCOc1ccc(OCCCN(C)C)cc1	1	0	0	20	0	0
CCC(=O)Oc1ccc(C(=O)Nc2c[nH]c(=O)[nH]c2=O)cc1	1	0	0	16	0	-2
O=C(N/N=C/c1cnc2ccccc2n1)c1cccc(F)c1	1	1	0	14	30	4
Cc1ccc(S(=O)(=O)N2CCCCC2)cc1NC(=O)COC(=O)c1ccc(O)cc1	1	0	0	·	3	-4
O=C(N/N=C\CCc1ccccc1)c1ccco1	1.1	0	0	57*	3	-6
N#Cc1cc2c(nc1SCc1nc3ccccc3[nH]1)CCC2	0.2	0	0	3	1	78*
CCc1ccc(NC(=O)Nc2cccc(OC)c2)cc1	0.5	-1	-1	·	-2	52*
Cc1nnc(C)n1N1C(=O)c2cccc3cccc(c23)C1=O	1	0	1	49*	1	-4
CNC(=S)N/N=C/C1=CCC2CC1C2(C)C (configuration not stated)	0.4	0	-1	9	11	62*
CC(C)c1ccccc1OCC(=O)NCC(c1cccs1)N1CCOCC1 (configuration not stated)	1	2	3	29*	21	1
Cc1ccc2nc(-c3cccc(S(=O)(=O)N(C)C)c3)cn2c1	0.7	1	0	11	2	33
Cc1nc(SCC(=O)Nc2ccc3c(c2)OCO3)c(C#N)c2c1CCCC2	1	1	0	42*	4	-4
Cc1onc(C(=O)N2CCC(C(N)=O)CC2)c1-c1ccccc1Cl	1.1	1	1	3	2	-6
CC(Oc1ccccc1F)C(=O)NNC(=O)c1cc2ccccc2o1 (configuration not stated)	0.9	1	-1	·	5	8
O=C(c1ccc(Cl)cc1)N1CCCCC(Sc2nnc(-c3ccc4c(c3)OCO4)o2)C1=O (configuration not stated)	0.7	6	-2	39*	46	29
Cn1c(Cl)nc2ccccc21	1.1	0	0	14	0	-5
O=C(Nc1ccccc1N1CCOCC1)c1cc2c(s1)CCCCC2	0.3	1	-1	·	3	65*
O=C(O)c1cc(-c2ccccc2)nc2ccccc12	0.8	0	0	2	0	20
COc1cc(/C=C/C(=O)O)cc(S(=O)(=O)NCCCC(=O)O)c1OC	1	0	-1	·	4	3
O=C(COc1ccc(Cl)cc1Cl)Nc1ccccn1	0	0	-1	10	32	97*
CSc1ccccc1-c1nnc(-c2ccc(Cl)cc2Cl)o1	0.4	0	-3	15	2	60*
